Laboratory results taken from PMC3737387 (Nuclear medicine and biology, 2013).
Values joined by “and” are separate entries in the source; they are usually repeats but may differ in a detail not shown here. Equal entries are not always repeated.

Columns and labels:
[1] = Ex vivo biodistribution of [^11C]PF-04457845 in conscious rat brain and plasma; settings: for Ex vivo biodistribution, Cerebellum / Ex vivo biodistribution, Cortex / Ex vivo biodistribution, Hypothalamus / Ex vivo biodistribution, Plasma / Ex vivo biodistribution, Rest of Brain: n = 4
[2] = target: T1, FAAH (Rattus norvegicus, UniProt P97612); test: Pharmacological blocking of [^11C]PF-04457845 uptake in rat brain; type: in vivo; settings: control vs URB597 (2 mg/kg ip) pretreated group; 40 min post injection
T1 sequence (P97612 1-579): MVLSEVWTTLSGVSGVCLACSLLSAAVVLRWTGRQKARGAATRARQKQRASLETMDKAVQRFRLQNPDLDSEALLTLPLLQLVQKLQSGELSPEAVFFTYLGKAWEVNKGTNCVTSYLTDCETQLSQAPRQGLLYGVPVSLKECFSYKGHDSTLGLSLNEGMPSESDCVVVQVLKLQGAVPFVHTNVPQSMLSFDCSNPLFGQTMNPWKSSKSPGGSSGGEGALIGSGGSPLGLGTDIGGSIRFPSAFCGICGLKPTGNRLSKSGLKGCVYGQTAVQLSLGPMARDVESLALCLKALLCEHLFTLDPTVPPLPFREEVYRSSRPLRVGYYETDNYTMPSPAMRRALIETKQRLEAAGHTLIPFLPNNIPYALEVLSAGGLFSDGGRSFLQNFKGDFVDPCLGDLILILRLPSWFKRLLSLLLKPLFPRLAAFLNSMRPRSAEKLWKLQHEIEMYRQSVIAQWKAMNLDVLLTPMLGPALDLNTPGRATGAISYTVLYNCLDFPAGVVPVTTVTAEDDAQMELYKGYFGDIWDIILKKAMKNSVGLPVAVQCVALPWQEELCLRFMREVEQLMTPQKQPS

[3] = HPLC analysis of plasma metabolites; type: in vivo; settings: rat
Method in brief: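 Heparinized rat trunk blood is centrifuged, and the plasma is acidified with 20% (v/v) of 50% aqueous acetic acid. It is loaded onto an HLB capture column, eluted with 1% acetonitrile (2 mL/min, 4 min), then backflushed with 60% acetonitrile/water + 0.1 N ammonium formate (pH 4) onto C18. Detection is by coincidence-mode radio-flow. Eluent switches to 100% ethanol after the parent to detect lipophilic metabolites. Peaks are decay-corrected and integrated.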

[4] = target: T1, FAAH; test: Irreversible binding of [^11C]PF-04457845 to FAAH in the rat brain; type: in vivo
[5] = system: FAAH; settings: rodents, cited from earlier work
[6] = system: FAAH; settings: Phase II crossover study, pain associated with osteoarthritis; cited from earlier work
[7] = system: FAAH; settings: rodents; cited from earlier work
[8] = system: FAAH; settings: URB597 2 mg/kg ip; cited from earlier work
[9] = system: FAAH; settings: previously reported; cited from earlier work

O=C(Nc1cccnn1)N1CCC(=Cc2cccc(Oc3ccc(C(F)(F)F)cn3)c2)CC1 [[^11C]PF-04457845]
brain uptake ([1]; conscious rats, tail-vein injection, across regions and time points): 1.2 to 4.4 SUV
Ex vivo biodistribution, Cerebellum ([1]; rat, 2 min post iv injection): 1.87 ± 0.05 SUV
Ex vivo biodistribution, Cortex ([1]; rat, 2 min post iv injection): 2.22 ± 0.06 SUV
Ex vivo biodistribution, Hypothalamus ([1]; rat, 2 min post iv injection): 1.29 ± 0.05 SUV
Ex vivo biodistribution, Plasma ([1]; rat, 2 min post iv injection): 1.03 ± 0.19 SUV
Ex vivo biodistribution, Rest of Brain ([1]; rat, 2 min post iv injection): 1.51 ± 0.08 SUV
Ex vivo biodistribution, Cerebellum ([1]; rat, 15 min post iv injection): 3.17 ± 0.10 SUV
Ex vivo biodistribution, Cortex ([1]; rat, 15 min post iv injection): 3.64 ± 0.24 SUV
Ex vivo biodistribution, Hypothalamus ([1]; rat, 15 min post iv injection): 1.96 ± 0.10 SUV
Ex vivo biodistribution, Plasma ([1]; rat, 15 min post iv injection): 0.33 ± 0.04 SUV
Ex vivo biodistribution, Rest of Brain ([1]; rat, 15 min post iv injection): 2.44 ± 0.07 SUV
Ex vivo biodistribution, Cerebellum ([1]; rat, 40 min post iv injection): 3.56 ± 0.10 SUV
Ex vivo biodistribution, Cortex ([1]; rat, 40 min post iv injection): 4.11 ± 0.30 SUV
Ex vivo biodistribution, Hypothalamus ([1]; rat, 40 min post iv injection): 2.18 ± 0.20 SUV
Ex vivo biodistribution, Plasma ([1]; rat, 40 min post iv injection): 0.12 ± 0.01 SUV
Ex vivo biodistribution, Rest of Brain ([1]; rat, 40 min post iv injection): 2.77 ± 0.24 SUV
Ex vivo biodistribution, Cerebellum ([1]; rat, 60 min post iv injection): 3.42 ± 0.34 SUV
Ex vivo biodistribution, Cortex ([1]; rat, 60 min post iv injection): 3.92 ± 0.37 SUV
Ex vivo biodistribution, Hypothalamus ([1]; rat, 60 min post iv injection): 2.10 ±0.31 SUV
Ex vivo biodistribution, Plasma ([1]; rat, 60 min post iv injection): 0.09 ± 0.03 SUV
Ex vivo biodistribution, Rest of Brain ([1]; rat, 60 min post iv injection): 2.59 ± 0.19 SUV
time at which brain uptake reaches a plateau ([1]; rat, post injection): 40 min
specific to non-specific binding ratio, cerebellum [2]: 3.4
specific to non-specific binding ratio, cortex [2]: 4.2
specific to non-specific binding ratio, hypothalamus [2]: 2.5
parent radiotracer remaining in plasma ([3]; 15 min post injection): 82%
parent radiotracer remaining in plasma ([3]; 40 min post injection): 73%
parent radiotracer remaining in plasma ([3]; 60 min post injection): 66%
lipophilic metabolite, share of total radioactivity present in plasma ([3]; later time-points): 3 – 3.5%
SBR (specific to non-specific binding ratio) to FAAH from extraction studies ([4]; rat whole brain, ([95/5]-1)): > 18
radioactivity irreversibly bound to brain tissue ([4]; rat, 2 min post injection): 84%
extractable brain radioactivity ([4]; rat, 40 min post injection): 2%
radioactivity in whole brain that is FAAH-bound ([4]; rat, 40 min post injection): > 95%
radioactivity irreversibly bound to brain tissue ([4]; rat, 40 min post injection): 98%
radioactivity bound to brain parenchyma ([4]; rat, after ip pre-treatment with URB597 (2 mg/kg)): 5%

O=C(Nc1cccnn1)N1CCC(=Cc2cccc(Oc3ccc(OCC[18F])cn3)c2)CC1 [[^18F]PF-9811, 4-(3-((5-(2-[^18F]fluoroethoxy)pyridine-2-yl)oxy)benzylidene)-N-(pyridazin-3-yl)piperidine-1-carboxamide]
brain uptake in the cortex ([5]; 90 min): 0.8 SUV
specific to non-specific binding ratios [5]: 2.3 – 2.6

O=C(Nc1cccnn1)N1CCC(=Cc2cccc(Oc3ccc(C(F)(F)F)cn3)c2)CC1 [PF-04457845]
analgesic effect [6]: did not induce an analgesic effect
endocannabinoid levels in blood [6]: modulate endocannabinoid levels in blood

COc1ccc(NC(=O)Oc2ccc[11c](-c3ccccc3)c2)cc1 [[^11C]1,1′-biphenyl-3-yl-(4-methoxyphenyl)carbamate]
brain uptake [7]: low brain uptake
specific binding [7]: no detectable specific binding

NC(=O)c1cccc(-c2cccc(OC(=O)NC3CCCCC3)c2)c1 [URB597, 3′-carbamoyl-[1,1′-biphenyl]-3-yl-cyclohexylcarbamate]
FAAH enzyme inactivated in rodent brains [8]: > 90% and 90%

O=[11C](NC1CCCCC1)Oc1ccc(O)c(-c2ccccc2)c1 [[^11C]CURB, [^11C-carbonyl]-6-hydroxy-[1,1′-biphenyl]-3-yl-cyclohexylcarbamate]
level of specific binding [9]: 80%
